From ChEMBL document CHEMBL4266005, “Discovery of a Biologically Active Bromodomain Inhibitor by Target-Directed Dynamic Combinatorial Chemistry” (ACS Med Chem Lett, 2018)
pIC50, pKd: −log10 of the molar value. Activity calls are given as the source filed them. The calls are words filed in the database; no cut-off is given here.

Assays:
Trypanosoma cruzi [1] = assay: Binding affinity to recombinant Trypanosoma cruzi His/haemaglutinin-tagged BDF3 expressed in Escherichia coli BL21 assessed as change in melting temperature at 10 uM by SYPRO orange based thermal shift assay
[2] = (§1) Binding affinity to recombinant Trypanosoma cruzi His/haemaglutinin-tagged BDF3 expressed in Escherichia coli BL21 by fluorescence spectra analysis
Method in brief: (§2)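 Intrinsic tryptophan (W117) fluorescence spectra were recorded for 10 μM recombinant TcBDF3 in 100 mM ammonium acetate, pH 6.5, alone and with increasing ligand; building blocks were tested at 100 μM. Quenching was analyzed by Stern–Volmer, modified Stern–Volmer and double-logarithmic plots, and Kd came from the double-logarithmic plot.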

Trypanosoma cruzi [3] = assay: Binding affinity to recombinant Trypanosoma cruzi His/haemaglutinin-tagged BDF3 Y123A/L130A double mutant expressed in Escherichia coli BL21 assessed as change in melting temperature at 10 uM by SYPRO orange based thermal shift assay
Trypanosoma cruzi [4] = assay: Binding affinity to recombinant Trypanosoma cruzi His/haemaglutinin-tagged BDF3 Y123A/L130A double mutant expressed in Escherichia coli BL21 by fluorescence spectra analysis
Method in brief: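 Intrinsic tryptophan fluorescence of 10 μM recombinant protein in 100 mM ammonium acetate, pH 6.5, measured with and without the hydrazone dynamic library. Maximum emission was normalized and compared.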

Vero = assay: Cytotoxicity against African green monkey Vero cells after 72 hrs by MTT assay; format: cell-based; conditions: Chlorocebus sabaeus
Trypanosoma cruzi [5] = assay: Antitrypanosomal activity against Trypanosoma cruzi Dm28c trypomastigotes infected in African green monkey Vero cells after 24 hrs by CPRG/Nonidet reagent based beta-galactosidase reporter gene assay; format: functional, organism-based
Method in brief: (§3)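 β-Galactosidase-expressing parasites were exposed to 0–200 μM of compound. Growth inhibition was read from β-galactosidase activity, and IC50 was obtained by nonlinear regression of activity against concentration.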

Trypanosoma cruzi [6] = assay: Antitrypanosomal activity against Trypanosoma cruzi Dm28c amastigotes infected in African green monkey Vero cells after 48 hrs by CPRG/Nonidet reagent based beta-galactosidase reporter gene assay; format: functional, organism-based; method in brief: as §3
[7] = Selectivity index, ratio of IC50 for African green monkey Vero cells to IC50 for Trypanosoma cruzi Dm28c epimastigotes infected in African green monkey Vero cells; format: toxicity; conditions: read-out: Ratio IC50
Method in brief: (§4)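 Selectivity index is the Vero cell toxicity IC50 divided by the IC50 against the relevant extracellular or intracellular parasite form.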

Trypanosoma cruzi [8] = assay: Binding affinity to recombinant Trypanosoma cruzi His/haemaglutinin-tagged BDF3 Y123A/L130A double mutant expressed in Escherichia coli BL21 by LC-MS based dynamic combinatorial chemistry analysis
Method in brief: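 Dynamic library of six aldehydes and four acylhydrazides (75 μM each) in 100 mM ammonium acetate, pH 6.5, with 3.75 mM aniline, equilibrated about 10 h, with and without 100 μM recombinant protein. Read-out: LC–MS peak areas. Amplification factor = peak area in templated library ÷ peak area in untemplated library.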

[9] = Selectivity index, ratio of IC50 for African green monkey Vero cells to IC50 for Trypanosoma cruzi Dm28c amastigotes infected in African green monkey Vero cells; format: toxicity; conditions: read-out: Ratio IC50; method in brief: as §4
Trypanosoma cruzi [10] = assay: Antitrypanosomal activity against Trypanosoma cruzi Dm28c epimastigotes infected in African green monkey Vero cells after 72 hrs by CPRG/Nonidet reagent based beta-galactosidase reporter gene assay; format: functional, organism-based; method in brief: as §3
Trypanosoma cruzi [11] = assay: Binding affinity to recombinant Trypanosoma cruzi His/haemaglutinin-tagged BDF3 expressed in Escherichia coli BL21 assessed as compound amplification factor at 75 uM by LC-MS based dynamic combinatorial chemistry analysis
Method in brief: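 A dynamic acylhydrazone library was built from six aldehydes and four acylhydrazides (75 μM each) in 100 mM ammonium acetate, pH 6.5, with 3.75 mM aniline. It reached constant composition by about 10 h and was run with or without 100 μM recombinant TcBDF3. Amplification factor is the LC–MS peak area with template divided by the area without template.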

[12] = Selectivity index, ratio of IC50 for African green monkey Vero cells to IC50 for Trypanosoma cruzi Dm28c trypomastigotes infected in African green monkey Vero cells; format: toxicity; conditions: read-out: Ratio IC50; method in brief: as §4
Trypanosoma cruzi [13] = assay: Binding affinity to recombinant Trypanosoma cruzi His/haemaglutinin-tagged BDF3 expressed in Escherichia coli BL21 at 100 uM by fluorescence spectra analysis; method in brief: as §2
Trypanosoma cruzi [14] = assay: as §1; method in brief: as §2
Trypanosoma cruzi [15] = assay: Binding affinity to recombinant Trypanosoma cruzi His/haemaglutinin-tagged BDF3 expressed in Escherichia coli BL21 assessed as change in melting temperature by SYPRO orange based thermal shift assay
Trypanosoma cruzi [16] = assay: Antitrypanosomal activity against Trypanosoma cruzi Dm28c […] infected in African green monkey Vero cells at 25 uM after 48 hrs by CPRG/Nonidet reagent based beta-galactosidase reporter gene assay; format: functional, organism-based

| Structure (SMILES) | fold change (FC) (Trypanosoma cruzi [11]) | other results |
| --- | --- | --- |
| COc1cc(/C=N/NC(=O)c2cccs2)ccc1O | 2.4 | ΔTm (Trypanosoma cruzi [1]): 3.43 °C; pKd [2]: 5.77; ΔTm (Trypanosoma cruzi [3]): 0.4 °C; Activity (Trypanosoma cruzi [4]): inactive; pIC50 (Vero): < 3.70; pIC50 (Trypanosoma cruzi [5]): 4.75; pIC50 (Trypanosoma cruzi [6]): 4.88; selectivity ratio [7]: > 9; Activity (Trypanosoma cruzi [8]): inactive; selectivity ratio [9]: > 15; pIC50 (Trypanosoma cruzi [10]): 4.64; selectivity ratio [12]: > 11 |
| O=C(N/N=C/c1ccc(CO)o1)c1cccs1 | < 1 | – |
| O=C(N/N=C/c1ccc(CO)o1)c1ccccc1 | < 1 | – |
| COc1cc(/C=N/NC(=O)c2ccncc2)ccc1O | < 1 | – |
| COc1cc(/C=N/NC(=O)c2ccco2)ccc1O | 1.5 to 2 | – |
| COc1cc(/C=N/NC(=O)c2ccccc2)cc(OC)c1OC | < 1 | – |
| O=C(N/N=C/CCC/C=N/NC(=O)c1cccs1)c1cccs1 | 1.5 to 2 | – |
| O=C(N/N=C/CCC/C=N/NC(=O)c1cccs1)c1ccncc1 | < 1 | – |
| O=C(N/N=C/c1ccc(CO)o1)c1ccncc1 | < 1 | – |
| O=C(O)c1ccc(/C=N/NC(=O)c2ccco2)cc1 | < 1 | – |
| COc1cc(C=O)ccc1O | – | Activity (Trypanosoma cruzi [13]): inactive |
| CC1CS(=O)(=O)CCN1/N=C/c1ccc([N+](=O)[O-])o1 (stereo not drawn) [NIFURTIMOX] | – | pIC50 (Vero): 3.94; pIC50 (Trypanosoma cruzi [5]): 5.15; pIC50 (Trypanosoma cruzi [6]): 5.52; selectivity ratio [7]: 14; selectivity ratio [9]: 38; pIC50 (Trypanosoma cruzi [10]): 5.10; selectivity ratio [12]: 16 |
| O=C(N/N=C/c1ccc(CO)o1)c1ccco1 | < 1 | – |
| O=C(N/N=C/CCC/C=N/NC(=O)c1ccco1)c1ccco1 | < 1 | – |
| O=C(O)c1ccc(/C=N/NC(=O)c2cccs2)cc1 | < 1 | – |
| O=C(N/N=C/[C@H](O)[C@H](O)[C@H](O)[C@@H](O)CO)c1ccncc1 | 1.5 to 2 | – |
| O=C(O)c1ccc(/C=N/NC(=O)c2ccncc2)cc1 | < 1 | – |

| Structure (SMILES) | fold change (FC) (Trypanosoma cruzi [11]) | other results |
| --- | --- | --- |
| COc1cc(/C=N/NC(=O)c2ccco2)cc(OC)c1OC | < 1 | – |
| O=C(N/N=C/CCC/C=N/NC(=O)c1ccccc1)c1ccccc1 | < 1 | – |
| O=C(N/N=C/CCC/C=N/NC(=O)c1cccs1)c1ccccc1 | < 1 | – |
| NNC(=O)c1cccs1 | – | Activity (Trypanosoma cruzi [13]): inactive |
| O=C(Cn1ccnc1[N+](=O)[O-])NCc1ccccc1 [BENZNIDAZOLE] | – | pIC50 (Vero): 4.52; pIC50 (Trypanosoma cruzi [5]): 4.57; pIC50 (Trypanosoma cruzi [6]): 5.41; pIC50 (Trypanosoma cruzi [10]): 4.74 |
| COc1cc(/C=N/NC(=O)c2ccncc2)cc(OC)c1OC | < 1 | – |
| O=C(N/N=C/[C@H](O)[C@H](O)[C@H](O)[C@@H](O)CO)c1ccccc1 | 1.5 to 2 | – |
| COc1cc(/C=N/NC(=O)c2cccs2)cc(OC)c1OC | 1.2 | Activity (Trypanosoma cruzi [14]): Active; Activity (Trypanosoma cruzi [15]): Active; Activity (Trypanosoma cruzi [16]): Active |
| O=C(N/N=C/[C@H](O)[C@H](O)[C@H](O)[C@@H](O)CO)c1ccco1 | < 1 | – |
| O=C(N/N=C/CCC/C=N/NC(=O)c1ccncc1)c1ccncc1 | < 1 | – |
| COc1cc(/C=N/NC(=O)c2ccccc2)ccc1O | 1.5 to 2 | – |
| O=C(N/N=C/[C@H](O)[C@H](O)[C@H](O)[C@@H](O)CO)c1cccs1 | < 1 | – |
| O=C(N/N=C/CCC/C=N/NC(=O)c1ccncc1)c1ccccc1 | < 1 | – |
| O=C(O)c1ccc(/C=N/NC(=O)c2ccccc2)cc1 | < 1 | – |
| O=C(N/N=C/CCC/C=N/NC(=O)c1ccco1)c1ccccc1 | < 1 | – |
| O=C(N/N=C/CCC/C=N/NC(=O)c1ccco1)c1ccncc1 | < 1 | – |
| O=C(N/N=C/CCC/C=N/NC(=O)c1cccs1)c1ccco1 | < 1 | – |
